# Reference: ChEMBL document CHEMBL4257442, “An insight into tetrahydro-β-carboline-tetrazole hybrids: synthesis and bioevaluation as potent antileishmanial agents” (Medchemcomm, 2017)
# Assays:
# [1] = Cytotoxicity against mouse J774A.1 cells after 2 hrs by MTT assay; type: cell-based, J774.A1
# Outline: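 Mouse macrophage J-774A.1 cells obtained from NCCS, Pune, were used for the in vitro cytotoxicity assay. CC50 is the average of three independent assays, expressed as average ± standard error.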
# [2] = test system: Leishmania donovani; test: Antileishmanial activity against Leishmania donovani MHOM/IN/80/Dd8 amastigotes harboring luciferase reporter gene infected in mouse J774A.1 cells after 72 hrs by Steady-Glo luminescence assay; type: functional, organism-based; details: MHOM/IN/80/Dd8, J774.A1, 72 h
# Outline: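 Intracellular L. donovani amastigotes in murine macrophages, with firefly luciferase reporter expression. IC50 is the concentration giving 50% inhibition of parasite growth. Values are the average of three independent assays, given as average ± standard error.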
# [3] = test system: Leishmania donovani; test: Antileishmanial activity against Leishmania donovani MHOM/IN/80/Dd8 promastigotes harboring luciferase reporter gene after 72 hrs by Steady-Glo luminescence assay; type: functional, organism-based; details: MHOM/IN/80/Dd8, 72 h
# Outline: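 Extracellular promastigotes of the L. donovani WHO reference strain MHOM/IN/80/Dd8. IC50 is the concentration giving 50% inhibition of parasite growth. Values are the average of three independent assays, given as average ± standard error.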
# [4] = Selectivity index, ratio of CC50 for mouse J774A.1 cells to IC50 for Leishmania donovani MHOM/IN/80/Dd8 amastigote forms infected in mouse J774A.1 cells; type: toxicity, cell-based; details: read-out: Ratio CC50/IC50
# Outline: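 SI was calculated as the cytotoxicity CC50 in J-774A.1 cells divided by the anti-amastigote IC50. The amastigote assay used murine macrophages expressing a firefly luciferase reporter, infected with intracellular L. donovani. Each IC50 and CC50 is the average of three independent assays.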
# [5] = Cmax in golden Syrian hamster at 50 mg/kg, po measured up to 24 hrs by LC-MS/MS analysis; type: ADME, organism-based, Mesocricetus auratus; set-up: dose 50 mg/kg, route oral; details: in vivo
# Outline: (§1)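 Single oral 50 mg kg–1 dose given to golden Syrian hamsters (n = 5). Compound quantified in serum over time up to 24 h by validated LC-MS/MS with electrospray ionization. Parameters came from non-compartmental analysis of the mean serum concentration–time profile and are reported as mean ± SEM of five animals.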
# [6] = MRT in golden Syrian hamster at 50 mg/kg, po measured up to 24 hrs by LC-MS/MS analysis; type: ADME, organism-based, Mesocricetus auratus; details: in vivo; outline: as §1
# [7] = test system: Leishmania donovani; test: (§2) Antileishmanial activity against Leishmania donovani MHOM/IN/80/Dd8 amastigotes infected in golden hamsters assessed as inhibition of splenic parasite burden at 50 mg/kg, ip for 5 consecutive days initiated after 2 days of biopsy and measured on day 28 post last dose by Giemsa staining-based assay relative to control; type: functional; details: MHOM/IN/80/Dd8, ip
# Outline: (§3)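 Golden hamster model infected with L. donovani. Treatment was 50 mg kg–1 given intraperitoneally for 5 consecutive days. Read-out was % inhibition of splenic parasite burden.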
# [8] = test system: Leishmania donovani; test: as §2, with “100” for “50”, “po” for “ip”, “7” for “28”; type: functional; details: MHOM/IN/80/Dd8, po
# [9] = AUClast in golden Syrian hamster at 50 mg/kg, po measured up to 24 hrs by LC-MS/MS analysis; type: ADME, organism-based, Mesocricetus auratus; set-up: time < 24 hr, dose 50 mg/kg, route oral; details: in vivo; outline: as §1
# [10] = test system: Leishmania donovani; test: as §2, with “100” for “50”, “po” for “ip”; type: functional; details: MHOM/IN/80/Dd8, po
# [11] = test system: Leishmania donovani; test: as §2, with “7” for “28”; type: functional; details: MHOM/IN/80/Dd8, ip; outline: as §3
# [12] = Apparent oral volume of distribution in golden Syrian hamster at 50 mg/kg measured up to 24 hrs by LC-MS/MS analysis; type: ADME, organism-based, Mesocricetus auratus; details: in vivo; outline: as §1
# [13] = Apparent oral clearance in golden Syrian hamster at 50 mg/kg measured up to 24 hrs by LC-MS/MS analysis; type: ADME, organism-based, Mesocricetus auratus; details: in vivo; outline: as §1
# [14] = Tmax in golden Syrian hamster at 50 mg/kg, po measured up to 24 hrs by LC-MS/MS analysis; type: ADME, organism-based, Mesocricetus auratus; details: in vivo; outline: as §1
# [15] = test system: Leishmania donovani; test: as §2, with “30” for “50”, “po” for “ip”, “7” for “28”; type: functional; details: MHOM/IN/80/Dd8, po
Compound,CC50 at 2 h [1] [µM],IC50 [2] [µM],IC50 [3] [µM],selectivity ratio [4],further results
CC(C)(C)n1nnnc1C(c1ccc(F)cc1)N1CCc2c([nH]c3ccccc23)C1 (configuration not stated),48.8,17.5,2.71,3,
COc1cc(C(c2nnnn2C2CCCCC2)N2CCc3c([nH]c4ccccc34)C2)cc(OC)c1OC (configuration not stated),36,1.57,2.81,23,Cmax [5]: 76.2 to 83.5 ng/mL; MRT [6]: 10.2 h; inhibition in vivo at 50 mg/kg [7]: 88.9%; inhibition in vivo at 100 mg/kg [8]: 50.9%; AUC(0-t) at 24 h [9]: 844 ng·h/mL; inhibition in vivo at 100 mg/kg [10]: 77.5%; inhibition in vivo at 50 mg/kg [11]: 75%; Vd/F [12]: 652 L/kg; CL/F [13]: 720 mL/min/kg; Tmax [14]: 1.6 to 8 h
COc1cc(C(c2nnnn2C(C)(C)C)N2CCc3c([nH]c4ccccc34)C2)cc(OC)c1OC (configuration not stated),,≥ 50,23.5,,
Clc1ccc(C(c2nnnn2C2CCCCC2)N2CCc3c([nH]c4ccccc34)C2)cc1 (configuration not stated),35.5,2.08,2.89,17,
COc1ccc(C(c2nnnn2C2CCCCC2)N2CCc3c([nH]c4ccccc34)C2)cc1 (configuration not stated),,≥ 50,20.4,,
CC(C)(C)n1nnnc1C(c1ccccc1)N1CCc2c([nH]c3ccccc23)C1 (configuration not stated),146,5.41,4.07,27,inhibition in vivo at 50 mg/kg [7]: 3.79%; inhibition in vivo at 50 mg/kg [11]: 4.05%
CC(C)(C)n1nnnc1C(c1ccc(Br)cc1)N1CCc2c([nH]c3ccccc23)C1 (configuration not stated),144,3.77,1.58,38,inhibition in vivo at 50 mg/kg [7]: 53.1%; inhibition in vivo at 50 mg/kg [11]: 33.7%
Fc1ccc(C(c2nnnn2C2CCCCC2)N2CCc3c([nH]c4ccccc34)C2)cc1 (configuration not stated),,≥ 25,14.5,,
Clc1ccccc1C(c1nnnn1C1CCCCC1)N1CCc2c([nH]c3ccccc23)C1 (configuration not stated),,≥ 50,≥ 100,,
CC(C)(C)n1nnnc1C(c1ccc([N+](=O)[O-])cc1)N1CCc2c([nH]c3ccccc23)C1 (configuration not stated),140,3.78,0.59,37,inhibition in vivo at 50 mg/kg [7]: 19.6%; inhibition in vivo at 50 mg/kg [11]: 20.4%
COc1ccc(C(c2nnnn2C(C)(C)C)N2CCc3c([nH]c4ccccc34)C2)cc1 (configuration not stated),42,4.32,1.14,10,
CC(C)(C)n1nnnc1C(c1ccc(Cl)cc1)N1CCc2c([nH]c3ccccc23)C1 (configuration not stated),37,14.2,3.45,2,
O=[N+]([O-])c1ccc(C(c2nnnn2C2CCCCC2)N2CCc3c([nH]c4ccccc34)C2)cc1 (configuration not stated),,≥ 50,31,,
CC(C)(C)n1nnnc1C(c1ccc(C#N)cc1)N1CCc2c([nH]c3ccccc23)C1 (configuration not stated),150,16.4,2.82,9,
CC(C)(C)n1nnnc1C(c1cccc([N+](=O)[O-])c1)N1CCc2c([nH]c3ccccc23)C1 (configuration not stated),150,3.86,4.91,39,inhibition in vivo at 50 mg/kg [7]: 2.92%; inhibition in vivo at 50 mg/kg [11]: 4.83%
COc1ccc(C(c2nnnn2C(C)(C)C)N2CCc3c([nH]c4ccccc34)C2)cc1OC (configuration not stated),138,16,5.71,8,
CC(C)c1ccc(C(c2nnnn2C(C)(C)C)N2CCc3c([nH]c4ccccc34)C2)cc1 (configuration not stated),130,17.6,3.56,7,
COc1ccc(C(c2nnnn2C2CCCCC2)N2CCc3c([nH]c4ccccc34)C2)cc1OC (configuration not stated),41.9,3.31,1.2,13,
N#Cc1ccc(C(c2nnnn2C2CCCCC2)N2CCc3c([nH]c4ccccc34)C2)cc1 (configuration not stated),,≥ 50,≥ 100,,
Brc1ccc(C(c2nnnn2C2CCCCC2)N2CCc3c([nH]c4ccccc34)C2)cc1 (configuration not stated),,≥ 50,16.5,,
CCCCCCCCCCCCCCCCOP(=O)([O-])OCC[N+](C)(C)C [MILTEFOSINE],12.4,,,1.48,inhibition in vivo at 30 mg/kg [15]: 98.1%
